Measurements from different studies.
Each line is one published result; the experiments were not run side by side.
Target: Muscle, skeletal receptor tyrosine-protein kinase (MUSK, Homo sapiens, UniProt O15146)
Concentration: 1 µM
Residues used in one study (O15146 24-869): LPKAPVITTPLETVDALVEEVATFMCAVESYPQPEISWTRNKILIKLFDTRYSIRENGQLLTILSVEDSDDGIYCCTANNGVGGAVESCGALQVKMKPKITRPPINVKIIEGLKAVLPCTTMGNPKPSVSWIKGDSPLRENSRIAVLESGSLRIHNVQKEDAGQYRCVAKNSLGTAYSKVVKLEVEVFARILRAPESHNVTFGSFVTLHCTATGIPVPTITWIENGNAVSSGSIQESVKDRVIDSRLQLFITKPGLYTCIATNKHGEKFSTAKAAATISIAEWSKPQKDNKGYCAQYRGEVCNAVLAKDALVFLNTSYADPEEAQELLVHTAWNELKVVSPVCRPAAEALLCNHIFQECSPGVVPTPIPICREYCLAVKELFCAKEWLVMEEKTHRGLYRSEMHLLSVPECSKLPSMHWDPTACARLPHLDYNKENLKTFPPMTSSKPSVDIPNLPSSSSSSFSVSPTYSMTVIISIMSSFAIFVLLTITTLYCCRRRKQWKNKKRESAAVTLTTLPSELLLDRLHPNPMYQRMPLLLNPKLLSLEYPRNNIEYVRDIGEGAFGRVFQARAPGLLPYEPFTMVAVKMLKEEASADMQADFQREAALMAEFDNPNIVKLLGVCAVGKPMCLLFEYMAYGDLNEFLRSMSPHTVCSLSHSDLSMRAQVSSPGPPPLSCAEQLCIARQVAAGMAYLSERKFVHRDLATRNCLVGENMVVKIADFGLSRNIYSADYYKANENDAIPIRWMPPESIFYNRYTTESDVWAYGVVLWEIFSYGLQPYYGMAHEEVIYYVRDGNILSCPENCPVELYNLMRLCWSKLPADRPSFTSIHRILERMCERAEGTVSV

| SMILES | test | remaining binding |
| --- | --- | --- |
| CO[C@@H](C)c1c(Nc2ccc([C@@H](N(C)C(=O)C3CCS(=O)(=O)CC3)C(F)(F)F)cc2)cnc2cc(Cl)nn12 | cell-free assay, competition with immobilised ligand | 88% |
| C=CC(=O)N1CCC(C(=O)NCC(=O)N2CCN(c3nc(-c4cnc(N)nc4C(F)F)nc(N4CCOCC4)n3)CC2)CC1 | binding, competition with immobilised ligand | 79% |
| CN(C)c1nccc(-c2cnn3ncccc23)n1 | binding | 92% |
| Cc1c(NC(=O)c2cc(C(N)=O)nc3cc(F)ccc23)c(C(F)(F)F)nn1Cc1ccc(C#N)cc1 | cell-free assay, competition with immobilised ligand | 95% |
| Nc1ncc2c(n1)-c1c([nH]c3ccc(C#CC4CC4)cc13)CCCC2 | binding, competition with immobilised ligand | 100% |
| Cc1cnn2ncc(-c3ccnc(N(C)C)n3)c2c1 | binding | 79% |
| O=C1CCc2cc(Nc3cc(OC4CCOCC4)c([N+](=O)[O-])cc3Cl)ccc2N1 | cell-free assay, competition with immobilised ligand | 100% |
| O=C(NCC1CCOCC1)c1n[nH]cc1NC(=O)c1c(F)cccc1F | binding, competition with immobilised ligand | 88% |
| FC(F)(F)c1ccc2c(c1)nc(-c1cccnc1)n2C1CC1 | cell-free assay, competition with immobilised ligand | 100% |
| CN(c1nccc(-c2cnn3ncccc23)n1)C1CC1 | binding | 100% |
| CC(=O)c1c(NS(C)(=O)=O)c2cc(-c3ccc(Cl)cc3)c(-c3ccc(Cl)cc3Cl)nc2n(C)c1=O | cell-free assay, competition with immobilised ligand | 99% |
| COc1ccnn2ncc(-c3ccnc(N(C)C)n3)c12 | binding | 93% |
| CCS(=O)(=O)c1cc2cc(C[C@](O)(CC(C)(C)c3ccc(F)cc3C(N)=O)C(F)(F)F)[nH]c2cn1 | cell-free assay, competition with immobilised ligand | 94% |
| C[C@H]1CCN(c2nccc(-c3cnn4ncccc34)n2)C1 | binding | 80% |
| O=C(c1ccc(Nc2ncc(Cl)c(-c3cc4ccccc4s3)n2)cc1)N1CCC(N2CCCC2)CC1 | binding, competition with immobilised ligand | 24% |
| CN(C)c1ncc(F)c(-c2cnn3ncccc23)n1 | binding | 100% |
| CCN1CCN(Cc2ccc(C(=O)Nc3ccc(C)c(Oc4ccc5c(c4)CC(=O)N5)c3)cc2C(F)(F)F)CC1 | binding, competition with immobilised ligand | 100% |
| COc1cnc(Nc2cccc(S(N)(=O)=O)c2)nc1N1CCN(c2ccccc2)CC1 | binding, competition with immobilised ligand | 97% |
| Cc1cnc(Nc2ccc(C(=O)N3CCC(N4CCCC4)CC3)cc2)nc1-c1cc2ccccc2s1 | binding, competition with immobilised ligand | 30% |
| COc1ccc2c(c1)O[C@@H](c1ccc(OC)c(OC)c1)C[C@H]2NC(=O)C1(c2ccc3c(c2)OC(F)(F)O3)CC1 | cell-free assay, competition with immobilised ligand | 94% |
| N[C@H]1CCN(c2nccc(-c3cnn4ncccc34)n2)C1 | binding | 100% |
| O=C(NCCCN1CCOCC1)c1ccc(Nc2ncc(Cl)c(-c3ccc(Cl)s3)n2)cc1 | binding, competition with immobilised ligand | 54% |
